Assay results published in ChEMBL document CHEMBL4359823, “Switching on the activity of 1,5-diaryl-pyrrole derivatives against drug-resistant ESKAPE bacteria: Structure-activity relationships and mode of action studies” (Eur J Med Chem, 2019).
pIC50: −log10 of the molar value. ≈ marks a conversion by molar mass, not a printed value.

Columns and labels:
Enterococcus faecalis [1] = assay: Antibacterial activity against vancomycin resistant Enterococcus faecalis NCTC12204 measured after overnight incubation by microbroth dilution method; format: functional
How it was run: (§1)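 Microbroth dilution: DMSO stocks diluted in water, 2-fold series. Overnight TSB cultures back-diluted to OD 0.01 and mixed 1:1 with compound. Incubated overnight at 37 °C; MIC taken as lowest concentration without visible growth (<0.1 OD600). Run in duplicate; matching DMSO levels checked for effect on growth.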

Enterococcus faecalis [2] = assay: Antibacterial activity against vancomycin resistant Enterococcus faecalis NCTC12201 measured after overnight incubation by microbroth dilution method; format: functional; how it was run: as §1
Enterococcus faecalis [3] = assay: Antibacterial activity against vancomycin sensitive Enterococcus faecalis NCTC775 measured after overnight incubation by microbroth dilution method; format: functional; how it was run: as §1
Staphylococcus aureus [4] = assay: Antibacterial activity against methicillin-resistant Staphylococcus aureus EMRSA15 measured after overnight incubation by microbroth dilution method; format: functional; how it was run: as §1
Staphylococcus aureus [5] = assay: Antibacterial activity against methicillin-sensitive Staphylococcus aureus ATCC 9144 measured after overnight incubation by microbroth dilution method; format: functional; how it was run: as §1
Staphylococcus aureus [6] = assay: Antibacterial activity against methicillin-resistant Staphylococcus aureus MRSA252 measured after overnight incubation by microbroth dilution method; format: functional; how it was run: as §1
Staphylococcus aureus [7] = assay: Antibacterial activity against methicillin sensitive Staphylococcus aureus NCTC 6571 measured after overnight incubation by microbroth dilution method; format: functional; how it was run: as §1
Staphylococcus aureus [8] = assay: Antibacterial activity against methicillin resistant Staphylococcus aureus NCTC13616 measured after overnight incubation by microbroth dilution method; format: functional; how it was run: as §1
Staphylococcus aureus [9] = assay: Antibacterial activity against methicillin resistant Staphylococcus aureus NCTC13277 measured after overnight incubation by microbroth dilution method; format: functional; how it was run: as §1
Klebsiella pneumoniae [10] = assay: Antibacterial activity against Klebsiella pneumoniae M6 measured after overnight incubation by microbroth dilution method; format: functional
How it was run: (§2)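 Microbroth dilution MIC. Compound DMSO stocks were diluted in water as a 2-fold series. Overnight TSB cultures were back-diluted to OD 0.01 and mixed 1:1 with compound. Plates were incubated overnight at 37 °C. MIC was the lowest concentration without visible growth (<0.1 OD600), run in duplicate.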

Acinetobacter baumannii [11] = assay: Antibacterial activity against Acinetobacter baumannii ATCC 17978 measured after overnight incubation by microbroth dilution method; format: functional; how it was run: as §2
Escherichia coli [12] = assay: Antibacterial activity against Escherichia coli NCTC12923 measured after overnight incubation by microbroth dilution method; format: functional; how it was run: as §2
[13] = Inhibition of Staphylococcus aureus DNA gyrase subunit A2B2 using relaxed pBR322 DNA as substrate measured after 30 mins in presence of ATP by ethidium bromide-based gel electrophoresis
How it was run: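 Supercoiling assay with S. aureus wild-type or S84L gyrase and relaxed pBR322, with or without varying compound, at 37 °C for 30 min. The reaction was stopped with STEB and extracted with chloroform:isoamyl alcohol (24:1). The aqueous phase was run on a 1% agarose gel and the supercoiled band quantified. IC50 came from at least three independent replicates.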

Staphylococcus aureus [14] = assay: Antibacterial activity against Staphylococcus aureus NCTC13616 assessed as generation of drug resistance at 2 times MIC measured after 48 hrs by agar-based microbroth dilution method; format: functional
How it was run: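 Agar method: exponentially growing bacteria, in known numbers, plated on agar with doubling compound concentrations at and above the MIC; incubated 48 hours. Colonies growing above the MIC were picked and re-tested by microbroth MIC for raised resistance. Resistance frequency reported at 2xMIC.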

Topoisomerase IV = Topoisomerase IV (Staphylococcus aureus, UniProt P0C1S7+P0C1U9); assay: Inhibition of Staphylococcus aureus topoisomerase-4 expressed in Escherichia coli assessed as relaxation of pBR322 substrate measured after 30 mins by agarose gel electrophoresis
Enterococcus faecium = assay: Antibacterial activity against Enterococcus faecium NCTC12204 assessed as generation of drug resistance at 2 times MIC measured after 48 hrs by agar-based microbroth dilution method
Klebsiella pneumoniae [15] = assay: Antibacterial activity against Klebsiella pneumoniae NCTC13368 measured after overnight incubation by microbroth dilution method; format: functional; how it was run: as §2
Acinetobacter baumannii [16] = assay: Antibacterial activity against Acinetobacter baumannii AYE measured after overnight incubation by microbroth dilution method; format: functional; how it was run: as §2
Pseudomonas aeruginosa [17] = assay: Antibacterial activity against Pseudomonas aeruginosa PAO1 measured after overnight incubation by microbroth dilution method; format: functional; how it was run: as §2
Pseudomonas aeruginosa [18] = assay: Antibacterial activity against Pseudomonas aeruginosa NCTC13437 measured after overnight incubation by microbroth dilution method; format: functional; how it was run: as §2
Klebsiella pneumoniae [19] = assay: Antibacterial activity against Klebsiella pneumoniae NCTC13368 measured after overnight incubation in presence of polymyxin B nonapeptide by microbroth dilution method; format: functional
Klebsiella pneumoniae [20] = assay: Antibacterial activity against Klebsiella pneumoniae M6 measured after overnight incubation in presence of polymyxin B nonapeptide by microbroth dilution method; format: functional
Acinetobacter baumannii [21] = assay: Antibacterial activity against Acinetobacter baumannii AYE measured after overnight incubation in presence of polymyxin B nonapeptide by microbroth dilution method; format: functional
Acinetobacter baumannii [22] = assay: Antibacterial activity against Acinetobacter baumannii ATCC 17978 measured after overnight incubation in presence of polymyxin B nonapeptide by microbroth dilution method; format: functional
Pseudomonas aeruginosa [23] = assay: Antibacterial activity against Pseudomonas aeruginosa PAO1 measured after overnight incubation in presence of polymyxin B nonapeptide by microbroth dilution method; format: functional
Pseudomonas aeruginosa [24] = assay: Antibacterial activity against Pseudomonas aeruginosa NCTC13437 measured after overnight incubation in presence of polymyxin B nonapeptide by microbroth dilution method; format: functional
Escherichia coli [25] = assay: Antibacterial activity against Escherichia coli NCTC12923 measured after overnight incubation in presence of polymyxin B nonapeptide by microbroth dilution method; format: functional

Chain of Topoisomerase IV (P0C1U9 whole entry): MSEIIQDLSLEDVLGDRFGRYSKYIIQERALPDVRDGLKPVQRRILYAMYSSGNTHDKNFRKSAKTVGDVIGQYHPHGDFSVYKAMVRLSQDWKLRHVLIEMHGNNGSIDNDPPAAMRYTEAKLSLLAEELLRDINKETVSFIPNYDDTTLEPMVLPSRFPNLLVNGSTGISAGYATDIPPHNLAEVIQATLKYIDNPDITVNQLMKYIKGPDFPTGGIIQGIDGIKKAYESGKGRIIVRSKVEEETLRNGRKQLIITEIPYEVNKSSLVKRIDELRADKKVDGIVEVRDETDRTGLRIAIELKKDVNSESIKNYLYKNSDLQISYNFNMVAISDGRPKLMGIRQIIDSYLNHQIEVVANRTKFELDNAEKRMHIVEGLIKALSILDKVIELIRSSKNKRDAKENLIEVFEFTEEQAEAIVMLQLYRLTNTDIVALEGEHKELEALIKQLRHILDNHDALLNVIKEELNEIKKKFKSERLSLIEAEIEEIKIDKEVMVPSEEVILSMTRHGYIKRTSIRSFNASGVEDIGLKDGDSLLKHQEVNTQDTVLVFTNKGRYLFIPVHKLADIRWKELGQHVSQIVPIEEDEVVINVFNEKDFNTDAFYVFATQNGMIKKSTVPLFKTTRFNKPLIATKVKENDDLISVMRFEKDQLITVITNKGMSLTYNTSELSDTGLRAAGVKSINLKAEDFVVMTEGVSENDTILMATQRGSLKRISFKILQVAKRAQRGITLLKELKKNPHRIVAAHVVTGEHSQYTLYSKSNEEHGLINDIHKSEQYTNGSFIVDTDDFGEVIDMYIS
Chain of Topoisomerase IV (P0C1S7 whole entry): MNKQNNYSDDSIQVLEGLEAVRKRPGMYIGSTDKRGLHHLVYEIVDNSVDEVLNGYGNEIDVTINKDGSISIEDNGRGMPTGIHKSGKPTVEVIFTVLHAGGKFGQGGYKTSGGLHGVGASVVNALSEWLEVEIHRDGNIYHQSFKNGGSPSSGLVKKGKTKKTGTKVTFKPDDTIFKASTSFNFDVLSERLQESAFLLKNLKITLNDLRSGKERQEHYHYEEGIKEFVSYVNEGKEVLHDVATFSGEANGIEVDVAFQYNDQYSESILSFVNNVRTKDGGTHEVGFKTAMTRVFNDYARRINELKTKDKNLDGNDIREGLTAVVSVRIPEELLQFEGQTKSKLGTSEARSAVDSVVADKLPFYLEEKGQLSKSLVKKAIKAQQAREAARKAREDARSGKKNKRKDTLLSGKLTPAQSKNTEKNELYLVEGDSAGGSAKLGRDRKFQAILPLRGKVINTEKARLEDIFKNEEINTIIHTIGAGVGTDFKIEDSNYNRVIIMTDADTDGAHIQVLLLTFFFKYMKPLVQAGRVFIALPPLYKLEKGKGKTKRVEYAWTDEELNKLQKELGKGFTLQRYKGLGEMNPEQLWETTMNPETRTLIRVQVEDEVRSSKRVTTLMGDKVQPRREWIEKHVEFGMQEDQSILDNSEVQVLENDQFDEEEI

Compound	MIC (Enterococcus faecalis [1]) [µg/mL]	MIC (Enterococcus faecalis [2]) [µg/mL]	MIC (Enterococcus faecalis [3]) [µg/mL]	MIC (Staphylococcus aureus [4]) [µg/mL]	MIC (Staphylococcus aureus [5]) [µg/mL]	MIC (Staphylococcus aureus [6]) [µg/mL]	MIC (Staphylococcus aureus [7]) [µg/mL]	MIC (Staphylococcus aureus [8]) [µg/mL]	MIC (Staphylococcus aureus [9]) [µg/mL]	MIC (Klebsiella pneumoniae [10]) [µg/mL]	MIC (Acinetobacter baumannii [11]) [µg/mL]	MIC (Escherichia coli [12]) [µg/mL]	other results
Cc1cc(CN2CCN(C3C4CC5CC(C4)CC3C5)CC2)c(C)n1-c1ccc(C(C)C)cc1 (stereo unspecified)	8 (≈ 17.9 µM)	8 (≈ 17.9 µM)	16 (≈ 35.9 µM)	32 (≈ 71.8 µM)	32 (≈ 71.8 µM)	32 (≈ 71.8 µM)	–	–	–	–	–	–	–
C[C@H]1COc2c(N3CCN(C)CC3)c(F)cc3c(=O)c(C(=O)O)cn1c23.C[C@H]1COc2c(N3CCN(C)CC3)c(F)cc3c(=O)c(C(=O)O)cn1c23.O [LEVOFLOXACIN]	0.5	1	1	–	–	–	0.12	8	8	0.12	0.12	< 0.12	IC50 [13]: 8.71 µg/mL; Activity (Staphylococcus aureus [14]): 1.87e-05; pIC50 (Topoisomerase IV): 5.01; Activity (Enterococcus faecium): 7.08e-06
Cc1cc(CNCc2ccc(Cl)cc2)c(C)n1-c1ccc(Cl)cc1	8 (≈ 22.3 µM)	16 (≈ 44.5 µM)	32 (≈ 89.1 µM)	32 (≈ 89.1 µM)	32 (≈ 89.1 µM)	32 (≈ 89.1 µM)	–	–	–	–	–	–	–
Cc1ccc(CNCc2cc(C)n(-c3ccc(Cl)cc3)c2C)cc1	32 (≈ 94.4 µM)	64 (≈ 189 µM)	64 (≈ 189 µM)	64 (≈ 189 µM)	64 (≈ 189 µM)	64 (≈ 189 µM)	–	–	–	–	–	–	–
Cc1cc(CN2CCN(C3C4CC5CC(C4)CC3C5)CC2)c(C)n1-c1ccc(Cl)cc1 (stereo unspecified)	16 (≈ 36.5 µM)	16 (≈ 36.5 µM)	16 (≈ 36.5 µM)	32 (≈ 73 µM)	16 (≈ 36.5 µM)	32 (≈ 73 µM)	–	–	–	–	–	–	–
Cc1cc(CN2CCN(C3C4CC5CC(C4)CC3C5)CC2)c(C)n1-c1ccccc1F (stereo unspecified)	32 (≈ 75.9 µM)	32 (≈ 75.9 µM)	32 (≈ 75.9 µM)	32 (≈ 75.9 µM)	32 (≈ 75.9 µM)	32 (≈ 75.9 µM)	–	–	–	–	–	–	–
Cc1cc(CNOCc2ccccc2)c(C)n1-c1ccc(F)cc1	> 64	> 64	> 64	> 64	> 64	> 64	–	–	–	–	–	–	–
Cc1c(CNCc2ccccc2)cc(-c2ccc(Cl)cc2)n1-c1ccc(Cl)cc1	–	4 (≈ 9.49 µM)	4 (≈ 9.49 µM)	–	–	–	8 (≈ 19 µM)	8 (≈ 19 µM)	4 (≈ 9.49 µM)	> 128	> 128	> 128	MIC (Klebsiella pneumoniae [15]): > 128 µg/mL; MIC (Acinetobacter baumannii [16]): > 128 µg/mL; MIC (Pseudomonas aeruginosa [17]): > 128 µg/mL; MIC (Pseudomonas aeruginosa [18]): > 128 µg/mL; MIC (Klebsiella pneumoniae [19]): > 128 µg/mL; MIC (Klebsiella pneumoniae [20]): 32 µg/mL; MIC (Acinetobacter baumannii [21]): 16 µg/mL; MIC (Acinetobacter baumannii [22]): 16 µg/mL; MIC (Pseudomonas aeruginosa [23]): > 128 µg/mL; MIC (Pseudomonas aeruginosa [24]): > 128 µg/mL; MIC (Escherichia coli [25]): > 128 µg/mL
COc1ccc(-n2c(-c3ccc(Cl)cc3)cc(CNC3CCCCC3)c2C)cc1	8 (≈ 19.6 µM)	8 (≈ 19.6 µM)	8 (≈ 19.6 µM)	–	–	–	16 (≈ 39.1 µM)	16 (≈ 39.1 µM)	16 (≈ 39.1 µM)	> 128	128 (≈ 313 µM)	> 128	MIC (Klebsiella pneumoniae [15]): > 128 µg/mL; MIC (Acinetobacter baumannii [16]): > 128 µg/mL; MIC (Pseudomonas aeruginosa [17]): > 128 µg/mL; MIC (Pseudomonas aeruginosa [18]): > 128 µg/mL
